Calls of active or inactive are those of the source.

We go through 17 molecules from ChEMBL document CHEMBL1144710, “epigenetic multiple ligands: mixed histone/protein methyltransferase, acetyltransferase, and class III deacetylase (sirtuin) inhibitors” (J Med Chem, 2008).

Assay [1] deals with U-937. The assay can be described thus: Inhibition of histone H3R17 methylation in human U937 cells at 50 uM after 24 hrs. Type of assay: functional, cell-based. The essentials: (§1)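 U937 cells treated at 50 µM for 24 h. Histones extracted with Triton buffer, then 0.2 M HCl overnight at 4 °C. 3–10 µg run on 15% SDS-PAGE and immunoblotted with anti-monomethyl-H3K4, monomethyl-H4R3 or dimethyl-H3R17 (1:500, overnight 4 °C), ECL detection. Loading controls: total H4 (H3K4), Ponceau Red (Arg marks).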

The target in a further assay is RmtA (Emericella nidulans, UniProt Q5VLE3). In words: Inhibition of Aspergillus nidulans RmtA. In outline:
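Enzyme was GST-RmtA fusion expressed in E. coli BL21 and glutathione-affinity purified (500 ng), preincubated with compound for 15 min at room temperature. Then 20 µg chicken erythrocyte core histones and 0.55 µCi [3H]AdoMet were added, 30 min at 30 °C. Stopped with 25% TCA, filtered, counted by liquid scintillation.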

In assay [2] the test system is U-937. In words: Inhibition of histone H4R3 methylation in human U937 cells at 50 uM after 24 hrs. Type of assay: functional, cell-based. In outline: as §1
Assay [3] concerns U-937. In words: Inhibition of histone H3K4 methylation in human U937 cells at 50 uM after 24 hrs. It counts as functional, cell-based. The essentials:
as §1

RmtA, sequence (Q5VLE3 whole entry, the tested form may be a part): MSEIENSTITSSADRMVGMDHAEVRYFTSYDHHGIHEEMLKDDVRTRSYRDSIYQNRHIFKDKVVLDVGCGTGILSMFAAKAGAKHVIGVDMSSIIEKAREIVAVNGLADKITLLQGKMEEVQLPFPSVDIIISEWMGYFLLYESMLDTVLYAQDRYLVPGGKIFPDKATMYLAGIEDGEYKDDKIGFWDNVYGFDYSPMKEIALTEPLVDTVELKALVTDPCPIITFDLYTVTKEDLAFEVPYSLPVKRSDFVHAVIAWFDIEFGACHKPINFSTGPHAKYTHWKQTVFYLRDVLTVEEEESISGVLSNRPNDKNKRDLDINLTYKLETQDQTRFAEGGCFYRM

Usually IC50 stands for the midpoint of a concentration-inhibition curve. Consider `CC(C)(C(=O)/C=C/c1cc(Br)c(O)c(Br)c1)C(=O)/C=C/c1cc(Br)c(O)c(Br)c1`, for which the result with U-937 [1] and in the assay with U-937 [2] was Active. For the same molecule, the IC50 at RmtA was found to be 156 µM.

For the molecule `O=C(/C=C/c1cc(Br)c(O)c(Br)c1)c1ccccc1`, the outcome in the assay with U-937 [3], with U-937 [1] and with U-937 [2] was Active. Moreover, the IC50 against RmtA was 115 µM.

Take `CN1C2CCC1/C(=C\c1cc(Br)c(O)c(Br)c1)C(=O)/C2=C/c1cc(Br)c(O)c(Br)c1`: the result in the assay with U-937 [3], in the assay with U-937 [1] and in the assay with U-937 [2] was Active. Moreover, the IC50 against RmtA was found to be 84 µM.

Regarding `O=C1/C(=C/c2cc(Br)c(O)c(Br)c2)Cc2ccccc2/C1=C\c1cc(Br)c(O)c(Br)c1`, the outcome with U-937 [3], with U-937 [1] and in the assay on U-937 [2] was Active. This molecule also returned a 50% inhibitory concentration (IC50) at RmtA of 37 µM.

As for `Cc1cc(/C=C/C(=O)/C=C/c2cc(C)c(O)c(C)c2)cc(C)c1O`, the outcome in the assay on U-937 [3], in the assay on U-937 [1] and with U-937 [2] was Active. The same molecule showed an IC50 at RmtA of 206 µM.

As for `O=C(CCCC(=O)Nc1cc(Br)c(O)c(Br)c1)Nc1cc(Br)c(O)c(Br)c1`, the result with U-937 [1] and in the assay with U-937 [2] was Active. On RmtA, this molecule returned an IC50 of 173 µM.

`O=C(/C=C/c1ccc(O)c(F)c1)/C=C/c1ccc(O)c(F)c1`: the outcome in the assay with U-937 [3], in the assay with U-937 [1] and in the assay on U-937 [2] was Active. Also, at RmtA, half-maximal inhibition (IC50) was put at 169 µM.

In the case of `O=C(NCCCCNC(=O)c1cc(Br)c(O)c(Br)c1)c1cc(Br)c(O)c(Br)c1`, the result with U-937 [1] and in the assay with U-937 [2] was Active. This molecule also yielded a 50% inhibitory concentration (IC50) against RmtA of 616 µM.

For the molecule `CN1C/C(=C\c2ccc(O)c(Br)c2)C(=O)/C(=C/c2ccc(O)c(Br)c2)C1`, the outcome in the assay on U-937 [3], with U-937 [1] and in the assay with U-937 [2] was Active. Also, on RmtA, the midpoint of inhibition, the IC50, lay at 162 µM.

`O=C(/C=C/c1ccc(O)c([N+](=O)[O-])c1)/C=C/c1ccc(O)c([N+](=O)[O-])c1`: the outcome in the assay on U-937 [3], in the assay on U-937 [1] and with U-937 [2] was Active. The molecule also yielded an IC50 at RmtA of 249 µM.

As to `O=C1/C(=C/c2cc(Br)c(O)c(Br)c2)CN(Cc2ccccc2)C/C1=C\c1cc(Br)c(O)c(Br)c1`, the result in the assay on U-937 [3], in the assay on U-937 [1] and with U-937 [2] was Active. The molecule also showed an IC50 against RmtA of 210 µM.

In the case of `O=C(/C=C/c1ccc(O)c(C(=O)O)c1)/C=C/c1ccc(O)c(C(=O)O)c1`, the result in the assay on U-937 [3], with U-937 [1] and in the assay with U-937 [2] was Active. At RmtA, this molecule displayed an IC50 of 55 µM.

Consider `O=C(NCCNC(=O)c1cc(Br)c(O)c(Br)c1)c1cc(Br)c(O)c(Br)c1`, for which the result in the assay on U-937 [1] and in the assay on U-937 [2] was Active. The IC50 against RmtA turned out to be 89.7 µM.

Turning to `O=C(NCCCNC(=O)c1cc(Br)c(O)c(Br)c1)c1cc(Br)c(O)c(Br)c1`, the outcome in the assay with U-937 [1] and with U-937 [2] was Active. In addition, the IC50 against RmtA was determined as 75.4 µM.

Take `O=C(CC(=O)Nc1cc(Br)c(O)c(Br)c1)Nc1cc(Br)c(O)c(Br)c1`: the outcome with U-937 [1] and in the assay with U-937 [2] was Active. At RmtA, this molecule registered a half-maximal inhibitory concentration (IC50) of 102 µM.

In the case of `O=C(CCC(=O)Nc1cc(Br)c(O)c(Br)c1)Nc1cc(Br)c(O)c(Br)c1`, the outcome in the assay on U-937 [1] and in the assay on U-937 [2] was Active. The same molecule showed a half-inhibitory concentration (IC50) against RmtA of 156 µM.

Turning to `O=C(Nc1cc(Br)c(O)c(Br)c1)C(=O)Nc1cc(Br)c(O)c(Br)c1`, the outcome in the assay with U-937 [1] and in the assay with U-937 [2] was Active. The same molecule came in with an IC50 on RmtA of 32.6 µM.
